PubChem BioAssay AID624399 (The Scripps Research Institute Molecular Screening Center, 2012)
Active and inactive are the calls of the source.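 Rule for the calls: active = increase in reporter activity of 20% or more; inactive = increase below 20%, or a negative response.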

test system: BG1Luc4E2 cells, ERE-luciferase luminescence, 24 h; experiment: activators of ER-driven luciferase reporter, late-stage follow-up, counter-screen for AHR activator project, BG1Luc4E2 ovarian carcinoma cells, luminescence (AID 624399); details: at 10 µM; stronger effect = higher value
How it was run: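 Doses: Single test concentration of 10 µM per compound | Material: BG1Luc4E2 cells, firefly luciferase reporter under two synthetic EREs | Measured by: Firefly luciferase luminescence measured after cell lysis | Timing: 5-day estrogen depletion, then 24 h compound exposure at 37 °C | Read-out basis: Maximum % reporter activation | Medium: Phenol red-free DMEM with charcoal-stripped serum, estrogen-depleted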

Row | SMILES | activation
1 | Cc1cccc(C)c1NC(=O)c1ccc(C(=O)Nc2c(C)cccc2C)nc1 | -5.1% (inactive)
2 | Cc1cc(Nc2ccc(F)cc2)nc(N)n1 | -2.7% (inactive)
3 | O=C(CSc1nc2ccccc2s1)Nc1ccc(Cl)cn1 | -2% (inactive)
4 | O=C(CSc1nc(-c2ccc(F)cc2)cs1)Nc1ccccn1 | 1% (inactive)
5 | CCOc1ccccc1NC(=O)c1ccc(C(=O)Nc2ccccc2OCC)nc1 | -2.8% (inactive)
6 | O=C(CSc1nc2ccccc2s1)Nc1ccccn1 | -1% (inactive)
7 | COc1ccc(-c2cc(-c3ccc(C)cc3O)[nH]n2)cc1 | -7.2% (inactive)
8 | Nc1nc(Cl)cc(Nc2ccccc2F)n1 | -0.9% (inactive)
9 | CCOC(=O)c1c(C)nn(-c2cc(Cl)ccc2Cl)c1C | -3.3% (inactive)
10 | COc1ccc(Nc2cc(Cl)nc(N)n2)cc1OC | 13.6% (inactive)
11 | COc1ccc(NC(=O)c2ccc(C(=O)Nc3ccc(OC)cc3OC)nc2)c(OC)c1 | -0.5% (inactive)
12 | CN(Cc1cc(-c2cccs2)n[nH]1)Cc1coc2ccccc2c1=O | -2.6% (inactive)
13 | COc1ccc(Nc2cc(Cl)nc(N)n2)cc1 | 2.2% (inactive)
14 | Cc1ccnc(NC(=O)CSc2nc3ccccc3s2)c1 | -3.7% (inactive)
15 | COc1ccc(Cl)cc1NC(=O)c1ccc(C(=O)Nc2cc(Cl)ccc2OC)nc1 | -3.6% (inactive)
16 | Cc1ccc(NC(=O)c2ccc(C(=O)Nc3ccc(C)cc3C)nc2)c(C)c1 | -1.6% (inactive)
17 | Cc1csc(SCC(=O)Nc2ccccn2)n1 | -2.6% (inactive)
18 | Cc1cccc(NC(=O)c2cc(-c3ccc(C)cc3O)n[nH]2)c1 | 1.8% (inactive)
19 | Cc1ccc(-c2cc(-c3ccc(Cl)cc3)n[nH]2)c(O)c1 | 3.2% (inactive)
20 | COc1ccc(O)c(-c2cc(-c3cccs3)[nH]n2)c1 | -3% (inactive)
21 | Cc1ccc(-c2cc(-c3cccc(F)c3)n[nH]2)c(O)c1 | 3.8% (inactive)
22 | Cc1cc(Br)cc(C)c1Nc1ccnc(Nc2ccc(C#N)cc2)n1 | -3.5% (inactive)
23 | Nc1nc(Cl)cc(Nc2ccc(Oc3ccccc3)cc2)n1 | 3.3% (inactive)
24 | Cc1ccc(-c2cc(-c3ccc(F)cc3)n[nH]2)c(O)c1 | 5.8% (inactive)
25 | Cc1ccc(O)c(-c2cc(-c3ccccc3Cl)[nH]n2)c1 | 11.6% (inactive)
